Reference: ChEMBL document CHEMBL4402565, “α-Ketoamides as Broad-Spectrum Inhibitors of Coronavirus and Enterovirus Replication: Structure-Based Design, Synthesis, and Activity Assessment” (J Med Chem, 2020)

Legend:
[1] = Therapeutic index, ratio of CC50 for human HuH7 cells expressing T7 RNA polymerase to EC50 for […] infected in human HuH7 cells expressing T7 RNA polymerase; format: toxicity, cell-based; conditions: read-out: Ratio CC50/EC50
SARS-CoV [2] = assay: Antiviral activity against SARS coronavirus infected in Vero E6 cells assessed as reduction in virus-induced cytopathic effect incubated for 2 days by non-radioactive cell proliferation assay; format: functional, organism-based; conditions: Severe acute respiratory syndrome-related coronavirus, Vero C1008, 48 h
[3] = Therapeutic index, ratio of CC50 for human HuH7 cells expressing T7 RNA polymerase to EC50 for Human coronavirus 229E infected in human HuH7 cells expressing T7 RNA polymerase; format: toxicity, cell-based; conditions: read-out: Ratio CC50/EC50
In short: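 Huh7 cells were infected with HCoV-229E at […] for 1.5 h at 37 °C and washed. Complete DMEM containing inhibitor (0–40 µM) was added. […] CC50 came from a parallel AlamarBlue viability assay normalised to no-inhibitor and 1% Triton X-100 controls. Therapeutic index = CC50/EC50.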

[4] = test system: Middle East respiratory syndrome-related coronavirus; assay: Antiviral activity against Middle East respiratory syndrome coronavirus infected in HuH7 cells expressing T7 RNA polymerase assessed as reduction in virus-induced cytopathic effect incubated for 2 days by non-radioactive cell proliferation assay; format: functional, organism-based; conditions: Huh-7, 48 h
[5] = Inhibition of Enterovirus A71 protease 3C using DabcylKEALFQ-GPPQF-E(Edans)-NH2 as substrate incubated for 10 mins by fluorospectrometry
In short: (§1)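 FRET cleavage assay in 20 mM Tris-HCl, 100 mM NaCl, 1 mM EDTA, 1 mM DTT, pH 7.3. Final enzyme 2 μM for CVB3 3Cpro or 3 μM for EV-A71 3Cpro, preincubated with inhibitor (0–100 μM) for 10 min at 37 °C. Reaction started with 20 μM final Dabcyl-KEALFQ↓GPPQF-E(Edans)-NH₂. Edans dequenching read at ex 360/em 460 nm. Triplicate, mean ± SD.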

[6] = Antiviral activity against […] infected in HuH7 cells expressing T7 RNA polymerase assessed as reduction in virus-induced cytopathic effect incubated for 2 days by non-radioactive cell proliferation assay; format: functional, organism-based; conditions: B3, Huh-7, 48 h
Enterovirus A71 [7] = assay: Antiviral activity against Enterovirus A71 infected in RD cells assessed as reduction in virus-induced cytopathic effect incubated for 3 days by MTS assay; format: functional, organism-based; conditions: Enterovirus A, 72 h
In short: (§2)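 CPE reduction assay. RD (EV-A71) or HeLa Rh (EV-D68, HRV) cells seeded 24 h earlier in medium with 2% FCS; HRV2/HRV14 medium contained 30 mM MgCl₂. Serial compound dilutions added with virus. At 3 days post infection, 5% MTS added for 1 h at 37 °C and OD498 read. EC50 taken as 50% protection versus controls by logarithmic interpolation; morphology also checked microscopically.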

rhinovirus B14 = assay: Antiviral activity against Human rhinovirus 14 infected in HeLa Rh cells assessed as reduction in virus-induced cytopathic effect incubated for 3 days by MTS assay; format: functional, organism-based; conditions: Rhinovirus B, 72 h; in short: as §2
[8] = Therapeutic index, ratio of CC50 for human HeLa Rh cells to EC50 for Human rhinovirus 2 infected in human HeLa Rh cells; format: toxicity, cell-based; conditions: read-out: Ratio CC50/EC50
[9] = Inhibition of SARS coronavirus M protease using Dabcyl-KTSAVLQ-SGFRKM-E(Edans)-NH2 as substrate incubated for 10 mins by fluorospectrometry; set-up: species or system Severe acute respiratory syndrome-related coronavirus
In short: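 FRET cleavage assay with 0.5 µM recombinant SARS-CoV Mpro (authentic termini) in 20 mM Tris-HCl, 100 mM NaCl, 1 mM EDTA, 1 mM DTT, pH 7.3. Enzyme was preincubated with inhibitor (0–100 µM) for 10 min at 37 °C, then 20 µM final substrate was added. Fluorescence was read at ex 360/em 460 nm. Triplicate, mean ± SD; IC50 from curve fitting.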

[10] = Antiviral activity against […] infected in HuH7 cells expressing T7 RNA polymerase assessed as reduction in viral RNA replication incubated for 24 hrs by luciferase reporter gene assay; format: functional, organism-based; conditions: B3, Huh-7, 24 h
In short: (§3)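 Huh-T7 cells (DMEM, 2 mM glutamine, penicillin/streptomycin, 10% FCS growth or 2% maintenance, G-418 400 μg·mL⁻¹) transfected with enteroviral replicon. Compound added in growth medium at 40 μM for screening or 0, 1.25, 2.5, 5, 10, 20, 40 μM for EC50. After 24 h, cells lysed and luciferase activity read. Triplicate or quadruplicate, mean ± SD.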

[11] = Inhibition of human coronavirus NL63 M protease using Dabcyl-KTSAVLQ-SGFRKM-E(Edans)-NH2 as substrate incubated for 10 mins by fluorospectrometry
In short: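 0.5 μM final HCoV-NL63 Mpro preincubated 10 min at 37 °C with inhibitor (0–100 μM) in pH 7.3 Tris buffer (100 mM NaCl, 1 mM EDTA, 1 mM DTT). Cleavage of 20 μM Dabcyl-KTSAVLQ↓SGFRKM-E(Edans)-NH₂ followed by fluorescence at 460 nm with 360 nm excitation. IC50 from triplicate measurements, mean ± SD.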

[12] = Cytotoxicity against human HuH7 cells expressing T7 RNA polymerase assessed as reduction in cell viability incubated for 2 days by non-radioactive cell proliferation assay; format: cell-based, Huh-7
SARS-CoV [13] = assay: Antiviral activity against SARS coronavirus infected in HuH7 cells expressing T7 RNA polymerase assessed as reduction in viral RNA replication incubated for 24 hrs by luciferase reporter gene assay; format: functional, organism-based; conditions: Severe acute respiratory syndrome-related coronavirus, Huh-7, 24 h
In short: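 SARS-CoV replicon (DNA-launched, Renilla luciferase reporter) was transfected into Huh-T7 cells at 80–90% confluency. Compound at 0, 1.25, 2.5, 5, 10, 20 or 40 µM in growth medium was added after transfection. At 24 h, cells were lysed and luciferase activity measured. Runs were in triplicate or quadruplicate, reported as mean ± SD.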

[14] = Therapeutic index, ratio of CC50 for monkey Vero E6 cells to EC50 for SARS coronavirus infected in monkey Vero E6 cells; format: toxicity, cell-based, Vero C1008; conditions: read-out: Ratio CC50/EC50
[15] = Therapeutic index, ratio of CC50 for human HuH7 cells expressing T7 RNA polymerase to EC50 for Middle East respiratory syndrome coronavirus infected in human HuH7 cells expressing T7 RNA polymerase; format: toxicity, cell-based; conditions: read-out: Ratio CC50/EC50
Enterovirus A71 [16] = assay: Antiviral activity against Enterovirus A71 infected in HuH7 cells expressing T7 RNA polymerase assessed as reduction in viral RNA replication incubated for 24 hrs by luciferase reporter gene assay; format: functional, organism-based; conditions: Enterovirus A, Huh-7, 24 h; in short: as §3
[17] = Cytotoxicity against human HeLa Rh cells assessed as reduction in cell viability incubated for 3 days by MTS assay; format: cell-based
[18] = Cytotoxicity against human RD cells assessed as reduction in cell viability incubated for 3 days by MTS assay; format: cell-based
[19] = Therapeutic index, ratio of CC50 for human RD cells to EC50 for Enterovirus A71 infected in human RD cells; format: toxicity, cell-based; conditions: read-out: Ratio CC50/EC50
In short: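 RD cells were seeded 24 h ahead in 2% FCS medium, then given compound serial dilutions plus EV-A71 (BRCR) inoculum. After 3 days, MTS was added for 1 h at 37 °C and OD498 read. EC50 was interpolated as the concentration giving 50% protection from CPE. CC50 was measured on uninfected host cells by viability or cytotoxicity kits. Index = CC50/EC50.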

[20] = Therapeutic index, ratio of CC50 for human HeLa Rh cells to EC50 for Enterovirus D68 infected in human HeLa Rh cells; format: toxicity, cell-based; conditions: read-out: Ratio CC50/EC50
[21] = Therapeutic index, ratio of CC50 for monkey Vero cells to EC50 for Middle East respiratory syndrome coronavirus infected in monkey Vero cells; format: toxicity, cell-based; conditions: read-out: Ratio CC50/EC50
[22] = Inhibition of […] protease 3C using DabcylKEALFQ-GPPQF-E(Edans)-NH2 as substrate incubated for 10 mins by fluorospectrometry; set-up: species or system Coxsackievirus; in short: as §1
[23] = Therapeutic index, ratio of CC50 for human HeLa Rh cells to EC50 for Human rhinovirus 14 infected in human HeLa Rh cells; format: toxicity, cell-based; conditions: read-out: Ratio CC50/EC50
[24] = test system: Middle East respiratory syndrome-related coronavirus; assay: Antiviral activity against Middle East respiratory syndrome coronavirus infected in Vero cells assessed as reduction in virus-induced cytopathic effect incubated for 3 days by non-radioactive cell proliferation assay; format: functional, organism-based; conditions: 72 h
Human coronavirus 229E = assay: Antiviral activity against Human coronavirus 229E infected in HuH7 cells expressing T7 RNA polymerase assessed as reduction in virus-induced cytopathic effect incubated for 48 hrs by Alamar blue based assay; format: functional, organism-based; conditions: Huh-7, 48 h
enterovirus D68 = assay: Antiviral activity against Enterovirus D68 infected in HeLa Rh cells assessed as reduction in virus-induced cytopathic effect incubated for 3 days by MTS assay; format: functional, organism-based; conditions: Enterovirus D, 72 h; in short: as §2
rhinovirus A2 = assay: Antiviral activity against Human rhinovirus 2 infected in HeLa Rh cells assessed as reduction in virus-induced cytopathic effect incubated for 3 days by MTS assay; format: functional, organism-based; conditions: Rhinovirus A, 72 h; in short: as §2

O=C(/C=C/c1ccccc1)N[C@@H](Cc1ccccc1)C(=O)N[C@@H](C[C@@H]1CCNC1=O)C(=O)C(=O)NCc1ccccc1
selectivity ratio [1]: > 10
EC50 (SARS-CoV [2]): 5.8 µM
selectivity ratio [3]: > 10
EC50 [4]: 0.0048 µM
IC50 [5]: 1.22 µM
EC50 [6]: 14 µM
EC50 (Enterovirus A71 [7]): 9.8 µM
EC50 (rhinovirus B14): 4.3 µM
selectivity ratio [8]: > 15
IC50 [9]: 1.95 µM
EC50 [10]: 4.5 µM
IC50 [11]: > 50 µM
CC50 at 48 h [12]: > 265 µM
EC50 (SARS-CoV [13]): 2 µM
selectivity ratio [14]: > 10
selectivity ratio [15]: > 10
EC50 (Enterovirus A71 [16]): 4.5 µM
CC50 at 72 h [17]: 35.5 µM
CC50 at 72 h [18]: 97 µM
selectivity ratio [19]: > 10
selectivity ratio [20]: > 10
selectivity ratio [21]: > 10
IC50 [22]: 6.56 µM
selectivity ratio [23]: > 15
EC50 [24]: 13.4 µM
EC50 (Human coronavirus 229E): 11.8 µM
EC50 (enterovirus D68): 0.48 µM
EC50 (rhinovirus A2): 5.6 µM
